The values that follow come from ChEMBL document CHEMBL4364274, “Synthesis and biological activity of glycyrrhetinic acid derivatives as antitumor agents” (Eur J Med Chem, 2019).

Bounds are passed on as bounds.

One assay deals with MCF7. As to the kind of experiment: Antiproliferative activity against human MCF7 cells incubated for 72 hrs by MTT assay. Particulars: MCF7, 72 h. Type of assay: functional, cell-based. The method, boiled down:
(§1)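 Cells in exponential growth were plated at 3×10^3 cells/well and grown 24 h at 37 °C in 5% CO2. They were then exposed to a range of drug concentrations for 72 h. MTT (5 mg/mL solution) was added for 4 h, the medium was discarded, and formazan was dissolved in DMSO before reading A490. Drug-free wells served as blanks. % inhibition was calculated as 1 − (sample−blank)/(control−blank), and IC50 was taken as the concentration giving 50% inhibition.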

A further assay has as its system HepG2. Kind of assay: Antiproliferative activity against human HepG2 cells incubated for 72 hrs by MTT assay. Type of assay: functional, cell-based. The conditions noted are these: HepG2, 72 h. The method, boiled down:
as §1
(Formazan colour is commonly taken as a measure of viable cells.)

A further assay concerns MDCK. Kind of assay: Cytotoxicity against MDCK cells incubated for 72 hrs by MTT assay. It is filed as cell-based. The conditions noted are these: Canis lupus familiaris. The method, boiled down:
as §1

In the next assay the test system is A549. Kind of assay: Antiproliferative activity against human A549 cells incubated for 72 hrs by MTT assay. It is filed as functional, cell-based. The conditions noted are these: A549, 72 h. The method, boiled down: as §1
A further assay relates to HeLa. Kind of assay: Antiproliferative activity against human HeLa cells incubated for 72 hrs by MTT assay. It is filed as functional, cell-based. The method, boiled down:
as §1

For orientation: IC50 means the concentration that gives 50% inhibition. Read a high IC50 as a need for much substance. As to `CSCC[C@H](N)C(=O)O[C@H]1CC[C@]2(C)[C@H]3C(=O)C=C4[C@@H]5C[C@@](C)(C(=O)OCc6ccccc6)CC[C@]5(C)CC[C@@]4(C)[C@]3(C)CC[C@H]2C1(C)C`, the IC50 in the assay on MCF7 was determined as 8.07 µM; with HepG2 it was 9.96 µM; in the assay on MDCK, 39.2 µM; with A549, 7.53 µM; in the assay with HeLa, 10.6 µM.

With `CN(CC(=O)N[C@H]1CC[C@]2(C)[C@H]3C(=O)C=C4[C@@H]5C[C@@](C)(C(=O)OCc6ccccc6)CC[C@]5(C)CC[C@@]4(C)[C@]3(C)CC[C@H]2C1(C)C)C(=O)OC(C)(C)C`, the IC50 in the assay with MCF7, in the assay on HepG2, in the assay on MDCK, with A549 and in the assay on HeLa was more than 40 µM each time.

On to `CC1(C)[C@@H](NC(=O)CN)CC[C@]2(C)[C@H]3C(=O)C=C4[C@@H]5C[C@@](C)(C(=O)OCc6ccccc6)CC[C@]5(C)CC[C@@]4(C)[C@]3(C)CC[C@@H]12`, for which the 50% inhibitory concentration (IC50) with MCF7 came out at 2.85 µM; in the assay on HepG2 it was 3.47 µM; in the assay with MDCK, 3.75 µM; in the assay on A549, 2.44 µM; with HeLa, 3.01 µM.

`CC[C@H](C)[C@H](N)C(=O)O[C@H]1CC[C@]2(C)[C@H]3C(=O)C=C4[C@@H]5C[C@@](C)(C(=O)OCc6ccccc6)CC[C@]5(C)CC[C@@]4(C)[C@]3(C)CC[C@H]2C1(C)C`: the IC50 in the assay with MCF7 is 10 µM; in the assay with HepG2, 8.15 µM; in the assay with MDCK it was 9.01 µM; with A549 it was 4.97 µM; in the assay with HeLa it was 9.65 µM.

With `CSCC[C@H](NC(=O)OC(C)(C)C)C(=O)N[C@H]1CC[C@]2(C)[C@H]3C(=O)C=C4[C@@H]5C[C@@](C)(C(=O)OCc6ccccc6)CC[C@]5(C)CC[C@@]4(C)[C@]3(C)CC[C@H]2C1(C)C`, the half-maximal inhibitory concentration (IC50) in the assay with MCF7, with HepG2, in the assay on MDCK, with A549 and in the assay on HeLa was more than 40 µM in each case.

Regarding `CC1(C)[C@@H](OC(=O)CN)CC[C@]2(C)[C@H]3C(=O)C=C4[C@@H]5C[C@@](C)(C(=O)OCc6ccccc6)CC[C@]5(C)CC[C@@]4(C)[C@]3(C)CC[C@@H]12`, the IC50 amounted to 3.81 µM in the assay on MCF7; 3.31 µM in the assay with HepG2; 4.43 µM with MDCK; 2.75 µM with A549; 3.3 µM with HeLa.

Regarding `CC(C)(C)OC(=O)N[C@@H](Cc1ccccc1)C(=O)O[C@H]1CC[C@]2(C)[C@H]3C(=O)C=C4[C@@H]5C[C@@](C)(C(=O)OCc6ccccc6)CC[C@]5(C)CC[C@@]4(C)[C@]3(C)CC[C@H]2C1(C)C`, the IC50 in the assay on MCF7, in the assay with HepG2, in the assay with MDCK, with A549 and in the assay with HeLa was more than 40 µM in each case.

In the case of `CC1(C)[C@@H](OC(=O)[C@@H](N)Cc2ccccc2)CC[C@]2(C)[C@H]3C(=O)C=C4[C@@H]5C[C@@](C)(C(=O)OCc6ccccc6)CC[C@]5(C)CC[C@@]4(C)[C@]3(C)CC[C@@H]12`, the IC50 in the assay on MCF7 is 14.4 µM; in the assay with HepG2, more than 40 µM; in the assay on MDCK, 14.4 µM; in the assay on A549, 17 µM; in the assay on HeLa, 18.8 µM.

`CNCC(=O)O[C@H]1CC[C@]2(C)[C@H]3C(=O)C=C4[C@@H]5C[C@@](C)(C(=O)OCc6ccccc6)CC[C@]5(C)CC[C@@]4(C)[C@]3(C)CC[C@H]2C1(C)C`: the half-maximal inhibitory concentration (IC50) in the assay on MCF7 amounted to 3.89 µM; with HepG2, 4.56 µM; with MDCK, 5.76 µM; in the assay with A549, 5 µM; with HeLa it was 8 µM.

Take `CC(C)(C)OC(=O)NCC(=O)N[C@H]1CC[C@]2(C)[C@H]3C(=O)C=C4[C@@H]5C[C@@](C)(C(=O)OCc6ccccc6)CC[C@]5(C)CC[C@@]4(C)[C@]3(C)CC[C@H]2C1(C)C`: the IC50 in the assay on MCF7, in the assay on HepG2, in the assay with MDCK, in the assay with A549 and in the assay on HeLa was more than 40 µM in each case.

Regarding `CC(C)(C)OC(=O)N1CCC[C@H]1C(=O)N[C@H]1CC[C@]2(C)[C@H]3C(=O)C=C4[C@@H]5C[C@@](C)(C(=O)OCc6ccccc6)CC[C@]5(C)CC[C@@]4(C)[C@]3(C)CC[C@H]2C1(C)C`, the IC50 with MCF7, in the assay with HepG2, in the assay with MDCK, in the assay on A549 and with HeLa was more than 40 µM each time.

With `CC(C)(C)OC(=O)N[C@@H](Cc1ccccc1)C(=O)N[C@H]1CC[C@]2(C)[C@H]3C(=O)C=C4[C@@H]5C[C@@](C)(C(=O)OCc6ccccc6)CC[C@]5(C)CC[C@@]4(C)[C@]3(C)CC[C@H]2C1(C)C`, the IC50 in the assay on MCF7, with HepG2, with MDCK, in the assay with A549 and with HeLa was more than 40 µM throughout.

`C[C@H](NC(=O)OC(C)(C)C)C(=O)N[C@H]1CC[C@]2(C)[C@H]3C(=O)C=C4[C@@H]5C[C@@](C)(C(=O)OCc6ccccc6)CC[C@]5(C)CC[C@@]4(C)[C@]3(C)CC[C@H]2C1(C)C`: the IC50 with MCF7, with HepG2, in the assay on MDCK, with A549 and in the assay on HeLa was more than 40 µM each time.

Turning to `CC(C)C[C@H](NC(=O)OC(C)(C)C)C(=O)N[C@H]1CC[C@]2(C)[C@H]3C(=O)C=C4[C@@H]5C[C@@](C)(C(=O)OCc6ccccc6)CC[C@]5(C)CC[C@@]4(C)[C@]3(C)CC[C@H]2C1(C)C`, the half-inhibitory concentration (IC50) in the assay with MCF7, in the assay on HepG2, in the assay on MDCK, in the assay with A549 and in the assay with HeLa was more than 40 µM throughout.

Regarding `CC1(C)[C@@H](O)CC[C@]2(C)[C@H]3C(=O)C=C4[C@@H]5C[C@@](C)(C(=O)O)CC[C@]5(C)CC[C@@]4(C)[C@]3(C)CC[C@@H]12` [ENOXOLONE], the 50% inhibitory concentration (IC50) with MCF7, in the assay with HepG2, in the assay with MDCK, with A549 and in the assay on HeLa was more than 40 µM in each case.

As to `CC[C@H](C)[C@H](N)C(=O)N[C@H]1CC[C@]2(C)[C@H]3C(=O)C=C4[C@@H]5C[C@@](C)(C(=O)OCc6ccccc6)CC[C@]5(C)CC[C@@]4(C)[C@]3(C)CC[C@H]2C1(C)C`, the concentration for half-maximal inhibition (IC50) in the assay on MCF7 is 4.69 µM; in the assay on HepG2 it was 5.15 µM; in the assay on MDCK, 4.13 µM; in the assay with A549, 3.43 µM; in the assay on HeLa, 2.94 µM.

For `CC(C)C[C@H](N)C(=O)N[C@H]1CC[C@]2(C)[C@H]3C(=O)C=C4[C@@H]5C[C@@](C)(C(=O)OCc6ccccc6)CC[C@]5(C)CC[C@@]4(C)[C@]3(C)CC[C@H]2C1(C)C`, the IC50 with MCF7 worked out at 6.1 µM; with HepG2 it was 6.21 µM; with MDCK, 4.65 µM; with A549, 3.28 µM; in the assay with HeLa, 2.3 µM.

As for `CNCC(=O)N[C@H]1CC[C@]2(C)[C@H]3C(=O)C=C4[C@@H]5C[C@@](C)(C(=O)OCc6ccccc6)CC[C@]5(C)CC[C@@]4(C)[C@]3(C)CC[C@H]2C1(C)C`, the IC50 in the assay with MCF7 came out at 3.41 µM; in the assay with HepG2, 3.79 µM; in the assay on MDCK, 3.17 µM; in the assay with A549, 3.35 µM; in the assay with HeLa, 3.2 µM.
